Here are results for one molecule from ChEMBL document CHEMBL4387709, “Discovery of Quinoline Analogues as Potent Antivirals against Enterovirus D68 (EV-D68)” (J Med Chem, 2019).

Calls of active or inactive are those of the source. No cut-off for these calls is given here.

The nature of data set [1]: Selectivity index, ratio of CC50 for human A172 cells to EC50 for Enterovirus D68 US/MO/14-18947 infected in human A172 cells. It counts as toxicity, cell-based. The following applies: read-out: Ratio CC50/EC50. A digest of the protocol:
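A172 cells kept in DMEM with 10% FBS and 1% P/S, grown to about 90% confluency, then infected at MOI about 0.3 in DMEM with 2% FBS and 30 mM MgCl2 at 33 °C. After 1 h, P/S and compounds were added. Viable cells were stained with neutral red after 3 days (A540). CC50 came from the same assay without virus. EC50 and CC50 were fitted from triplicate dose-response data, and SI = CC50/EC50.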

Data set [2] has as its system RD. The data set is described as follows: Inhibition of 2C protein in Enterovirus D68 US/KY/14-18953 infected in human RD cells assessed as reduction of VP1 expression at 1 uM measured at 9 hrs post infection by DAPI-staining based microscopy. It counts as cell-based. The method in brief: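 Fixed at 9 hpi (4% formaldehyde), 0.2% Triton X-100 permeabilized, blocked with 10% bovine serum. Stained with rabbit anti-VP1 plus Alexa-488 secondary, nuclei with 300 nM DAPI. Confocal microscopy.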

Data set [3] deals with RD. As to the kind of experiment: Cytotoxicity against human RD cells after 3 days by neutral red dye-based photometric method. Format: cell-based. The following applies: rd, 72 h.
Data set [4] can be described thus: Selectivity index, ratio of CC50 for human RD cells to EC50 for Enterovirus D68 US/KY/14-18953 infected in human RD cells. It counts as toxicity, cell-based. The following applies: read-out: Ratio CC50/EC50.
The test system of data set [5] is enterovirus D68. The data set is described as follows: Antiviral activity against Enterovirus D68 US/MO/14-18949 infected in human RD cells assessed as inhibition of virus-induced cytopathic effect incubated for 5 mins under shaking condition and measured after 3 days by neutral red dye-based photometric method. It counts as functional, organism-based. The following applies: Enterovirus D, US/MO/14-18949, RD. The method in brief:
(§1)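 RD cells seeded one day ahead to ~90% confluence, PBS (Mg/Ca) wash, infected at ~MOI 0.01 with EV-D68 in DMEM/2% FBS/30 mM MgCl2 at 33 °C, 5% CO2. Compounds and 1% P/S added after 1 h. Plates shaken ~5 min, held 3 days, viable cells stained with neutral red (66 µg/ml), A540 read. EC50 from dose-response fits, triplicates.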

For data set [6], the system named is enterovirus D68. As to the kind of experiment: Antiviral activity against Enterovirus D68 US/MO/14-18947 infected in human SH-SY5Y cells assessed as inhibition of virus-induced cytopathic effect incubated for 5 mins under shaking condition and measured after 3 days by neutral red dye-based photometric method. Format: functional, organism-based. The following applies: Enterovirus D, US/MO/14-18947, SH-SY5Y. The method in brief: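 Virus at ~MOI 1 applied to SH-SY5Y cells (50% DMEM/50% F-12, 10% FBS) at ~90% confluence in DMEM/2% FBS/30 mM MgCl2 at 33 °C. Compounds added after 1 h with 1% P/S, shaken ~5 min, incubated 3 days. Viability read by neutral red uptake (A540). EC50 fitted from dose-response, triplicate.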
(Protection from cytopathic effect is a common read-out in antiviral testing.)

Data set [7] is described as follows: Selectivity index, ratio of CC50 for human RD cells to EC50 for Enterovirus D68 US/MO/14-18947 infected in human RD cells. It counts as toxicity, cell-based. The following applies: read-out: Ratio CC50/EC50.
For data set [8], the system named is enterovirus D68. The data set is described as follows: Antiviral activity against Enterovirus D68 US/KY/14-18953 infected in human RD cells assessed as inhibition of virus-induced cytopathic effect incubated for 5 mins under shaking condition and measured after 3 days by neutral red dye-based photometric method. Format: functional, organism-based. The following applies: Enterovirus D, US/KY/14-18953, RD. The method in brief: as §1

Data set [9] is described as follows: Selectivity index, ratio of CC50 for human RD cells to EC50 for Enterovirus D68 US/IL/14-18956 infected in human RD cells. Format: toxicity, cell-based. The following applies: read-out: Ratio CC50/EC50. The method in brief: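 RD cells in DMEM with 10% FBS were infected at about 90% confluency at MOI about 0.01, giving full CPE by 3 days, in DMEM with 2% FBS and 30 mM MgCl2 at 33 °C. Compounds and P/S were added 1 h after infection. Viability was read by neutral red uptake (A540). CC50 came from uninfected cells. Means were from triplicates, and SI = CC50/EC50.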

As to `O=C(NCCN1CCCC1)c1cc(-c2cccs2)nc2ccccc12`, the selectivity ratio in data set [1] was found to be 327; in data set [4] it was 667; in data set [7], 667; in data set [9], 800. The inhibition entry with RD [2] was “Active”. For the same molecule, the CC50 – broadly, the concentration that lowers cell viability or growth by half – in the data set on RD [3] was 40000 nM. Further, the half-maximal effective concentration (EC50) (usually the concentration at which the effect is half-maximal) in the data set with enterovirus D68 [5] worked out at 50 nM; in the data set on enterovirus D68 [6], 20 nM; in the data set on enterovirus D68 [8] it was 60 nM.
